Reference: ChEMBL document CHEMBL1140377, “2,5-diketopiperazines as potent, selective, and orally bioavailable oxytocin antagonists. 2. Synthesis, chirality, and pharmacokinetics” (J Med Chem, 2005)

Legend:
Oxytocin receptor = target: T1, Oxytocin receptor (Homo sapiens, UniProt P30559); experiment: Displacement of [3H]oxytocin from human Oxytocin receptor
T1 sequence (P30559 whole entry): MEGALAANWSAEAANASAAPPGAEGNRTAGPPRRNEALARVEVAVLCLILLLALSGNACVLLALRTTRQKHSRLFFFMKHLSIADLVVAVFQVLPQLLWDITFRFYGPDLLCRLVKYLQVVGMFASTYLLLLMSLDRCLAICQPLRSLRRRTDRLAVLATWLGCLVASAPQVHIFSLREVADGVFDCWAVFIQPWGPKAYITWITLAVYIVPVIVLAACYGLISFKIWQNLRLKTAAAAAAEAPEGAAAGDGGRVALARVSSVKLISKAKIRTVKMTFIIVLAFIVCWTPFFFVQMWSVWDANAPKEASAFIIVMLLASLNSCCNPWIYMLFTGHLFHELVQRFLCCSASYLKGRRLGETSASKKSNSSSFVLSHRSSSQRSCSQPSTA

[1] = Lipophilicity of the compound measured as CHI LogD by HPLC; format: physicochemical
Plasma clearance in rat = conditions: in vivo
[2] = Volume of distribution in rat; format: ADME, organism-based; conditions: in vivo, read-out: Vdss
[3] = Bioavailability in rat; format: ADME, organism-based; conditions: in vivo
[4] = Per oral administration of 5 mg/Kg of dose required for measuring Area under concentration of curve in rat; format: ADME; conditions: in vivo
In short: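 Rats (n=2) received 5 mg/kg in 5% DMSO/95% PEG400. Plasma exposure is reported as AUC in h ng mL−1.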

[5] = Half life in rat; format: ADME; conditions: in vivo
Plasma clearance in dog = conditions: in vivo
Vasopressin V2 receptor = Vasopressin V2 receptor (Homo sapiens, UniProt P30518); experiment: Displacement of [3H]oxytocin from human V2 vasopressin receptor
[6] = Per oral administration of 5 mg/Kg of dose required for measuring Area under concentration of curve in dog; format: ADME, Canis lupus familiaris; conditions: in vivo
Vasopressin V1a receptor = Vasopressin V1a receptor (Homo sapiens, UniProt P37288); experiment: Displacement of [3H]vasopressin from human V1a vasopressin receptor
[7] = Per oral administration of 0.6 mg/Kg of dose required for measuring Area under concentration of curve in dog; format: ADME, Canis lupus familiaris; conditions: in vivo
In short: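 Dogs (n=1) received 0.6 mg/kg in either 5% DMSO/95% PEG400 or 5% DMSO/95% labrafil. Exposure is given as plasma AUC in h ng mL−1.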

Vasopressin V1b receptor = target: T2, Vasopressin V1b receptor (Homo sapiens, UniProt P47901); experiment: Displacement of [3H]vasopressin from human V1b vasopressin receptor
T2 sequence (P47901 whole entry): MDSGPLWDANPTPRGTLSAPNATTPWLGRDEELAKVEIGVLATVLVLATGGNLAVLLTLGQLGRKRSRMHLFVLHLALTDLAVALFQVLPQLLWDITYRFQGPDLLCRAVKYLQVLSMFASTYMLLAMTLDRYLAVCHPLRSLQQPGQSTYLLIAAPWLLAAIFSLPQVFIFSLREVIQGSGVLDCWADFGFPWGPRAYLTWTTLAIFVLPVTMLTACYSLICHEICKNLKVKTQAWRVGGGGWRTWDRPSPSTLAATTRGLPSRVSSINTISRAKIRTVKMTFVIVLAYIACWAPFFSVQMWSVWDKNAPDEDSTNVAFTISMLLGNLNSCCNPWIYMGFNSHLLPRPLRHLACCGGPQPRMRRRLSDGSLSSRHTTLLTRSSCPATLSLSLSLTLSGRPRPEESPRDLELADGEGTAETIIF

[8] = Bioavailability in dog; format: ADME, organism-based, Canis lupus familiaris; conditions: in vivo
[9] = Volume of distribution in dog; format: ADME, organism-based, Canis lupus familiaris; conditions: in vivo, read-out: Vdss
[10] = Per oral administration of 0.6 mg/Kg of dose required for measuring Area under concentration of curve in dog; conditions: in vivo

Sequence of Vasopressin V1a receptor (P37288 whole entry): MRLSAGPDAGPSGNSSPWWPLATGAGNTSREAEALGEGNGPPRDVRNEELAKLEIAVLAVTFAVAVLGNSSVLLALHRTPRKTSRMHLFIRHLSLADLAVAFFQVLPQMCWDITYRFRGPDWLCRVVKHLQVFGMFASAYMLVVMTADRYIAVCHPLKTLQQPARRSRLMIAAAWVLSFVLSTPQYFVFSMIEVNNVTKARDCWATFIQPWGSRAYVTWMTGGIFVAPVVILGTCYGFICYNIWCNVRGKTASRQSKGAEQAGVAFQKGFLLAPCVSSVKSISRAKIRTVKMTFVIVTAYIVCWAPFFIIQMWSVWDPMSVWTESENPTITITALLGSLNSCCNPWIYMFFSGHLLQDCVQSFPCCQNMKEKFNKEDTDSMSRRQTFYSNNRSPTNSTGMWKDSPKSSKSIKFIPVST
Sequence of Vasopressin V2 receptor (P30518 whole entry): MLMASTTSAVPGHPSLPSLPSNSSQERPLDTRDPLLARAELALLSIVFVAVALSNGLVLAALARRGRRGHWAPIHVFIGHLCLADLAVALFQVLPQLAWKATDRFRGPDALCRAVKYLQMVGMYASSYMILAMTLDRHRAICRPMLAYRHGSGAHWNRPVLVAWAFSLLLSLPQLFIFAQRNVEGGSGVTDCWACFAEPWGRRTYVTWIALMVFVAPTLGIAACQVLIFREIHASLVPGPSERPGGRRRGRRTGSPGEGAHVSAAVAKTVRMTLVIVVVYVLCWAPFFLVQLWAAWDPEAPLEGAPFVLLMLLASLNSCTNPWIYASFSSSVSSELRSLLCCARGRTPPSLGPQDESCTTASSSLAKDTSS

SMILES | Ki (Oxytocin receptor) | chromatographic logD [1] | AUC [4] | other results
CC(=O)Nc1cccc([C@H](C(=O)NC(C)(C)C)N2C(=O)[C@@H](C3Cc4ccccc4C3)NC(=O)[C@H]2CC(C)C)c1 | 6.31 nM | – | – | –
CC(C)C[C@@H]1C(=O)N[C@H](C2Cc3ccccc3C2)C(=O)N1[C@H](C(=O)NC(C)C)c1ccc(C(F)(F)F)cc1 | 79.4 nM | – | – | –
CC(C)C[C@@H]1C(=O)N[C@H](C2Cc3ccccc3C2)C(=O)N1[C@@H](C(=O)NC(C)(C)C)c1ccccc1 | 5.01 nM | – | – | –
CC(C)C[C@@H]1CN[C@H](C2Cc3ccccc3C2)C(=O)N1[C@@H](C(=O)NC(C)C)c1ccccc1 | 316 nM | – | – | –
C=CCN1C(=O)[C@@H](CC(C)C)N([C@@H](C(=O)NC(C)C)c2ccccc2)C(=O)[C@H]1C1Cc2ccccc2C1 | 63.1 nM | – | – | –
CC(C)C[C@@H]1C(=O)N[C@H](C2Cc3ccccc3C2)C(=O)N1[C@@H](C(=O)NC(C)C)c1ccc(S(C)(=O)=O)cc1 | 10 nM | 2.4 | 60 ng·h/mL | CL (Plasma clearance in rat): 21 mL/min/kg; Vd [2]: 0.7 L/kg; bioavailability [3]: 3%; half-life [5]: 90 min
Cc1ccc([C@@H](C(=O)NC(C)C)N2C(=O)[C@@H](C3Cc4ccccc4C3)NC(=O)[C@H]2CC(C)C)cc1 | 50.1 nM | – | – | –
CC(C)C[C@@H]1C(=O)N[C@H](C2Cc3ccccc3C2)C(=O)N1[C@@H](C(=O)NC(C)C)c1ccc(F)cc1F | – | – | – | CL (Plasma clearance in dog): 11 mL/min/kg; Ki (Vasopressin V2 receptor): 631 nM; AUC [6]: 121 ng·h/mL; Ki (Vasopressin V1a receptor): > 6310 nM; AUC [7]: 291 ng·h/mL; Ki (Vasopressin V1b receptor): > 6310 nM; F [8]: 33%; Vd [9]: 1.2 L/kg
CC(C)C[C@@H]1C(=O)N[C@H](C2Cc3ccccc3C2)C(=O)N1[C@@H](C(=O)NC(C)C)c1ccc(N(C)C)cc1 | 3.16 nM | 3.4 | 287 ng·h/mL | CL (Plasma clearance in dog): 15 mL/min/kg; CL (Plasma clearance in rat): 48 mL/min/kg; Ki (Vasopressin V2 receptor): > 79400 nM; Vd [2]: 2.3 L/kg; bioavailability [3]: 5%; Ki (Vasopressin V1a receptor): > 39800 nM; Ki (Vasopressin V1b receptor): > 50100 nM; AUC [10]: 335 ng·h/mL; bioavailability [8]: 50%; Vd [9]: 1.7 L/kg; half-life [5]: 72 min
CC(C)C[C@@H]1C(=O)N[C@H](C2Cc3ccccc3C2)C(=O)N1[C@H](C(=O)NC(C)C)c1ccc(C(N)=O)cc1 | 158 nM | – | – | –
CC(C)C[C@@H]1C(=O)N[C@H](C2Cc3ccccc3C2)C(=O)N1[C@@H](C(=O)NC(C)(C)C)c1ccc(OC(F)(F)F)cc1 | 5.01 nM | 4.1 | 85 ng·h/mL | –
CC(C)C[C@@H]1C(=O)N[C@H](C2Cc3ccccc3C2)C(=O)N1[C@@H](C(=O)NC(C)C)c1ccc(C(N)=O)cc1 | 31.6 nM | 1.8 | 44 ng·h/mL | –
CC(C)C[C@@H]1C(=O)N[C@H](C2Cc3ccccc3C2)C(=O)N1[C@@H](C(=O)NC(C)C)c1ccc(F)cc1 | 3.98 nM | 3.2 | 421 ng·h/mL | CL (Plasma clearance in dog): 5 mL/min/kg; CL (Plasma clearance in rat): 23 mL/min/kg; Ki (Vasopressin V2 receptor): > 1260 nM; Vd [2]: 0.8 L/kg; bioavailability [3]: 13%; Ki (Vasopressin V1a receptor): > 6310 nM; Ki (Vasopressin V1b receptor): > 6310 nM; AUC [10]: 259 ng·h/mL; bioavailability [8]: 13%; Vd [9]: 0.8 L/kg; half-life [5]: 54 min
COc1ccc([C@@H](C(=O)NC(C)(C)C)N2C(=O)[C@@H](C3Cc4ccccc4C3)NC(=O)[C@H]2CC(C)C)cc1 | 39.8 nM | – | – | –
CC(C)C[C@@H]1C(=O)N[C@H](C2Cc3ccccc3C2)C(=O)N1[C@H](C(=O)NC(C)C)c1ccc(S(C)(=O)=O)cc1 | 100 nM | – | – | –
CC(C)C[C@@H]1C(=O)N[C@H](C2Cc3ccccc3C2)C(=O)N1[C@H](C(=O)NC(C)(C)C)c1ccccc1 | 79.4 nM | – | – | –
CC(C)C[C@@H]1C(=O)N[C@H](C2Cc3ccccc3C2)C(=O)N1[C@@H](C(=O)NC(C)C)c1ccc(C(F)(F)F)cc1 | 5.01 nM | 3.7 | 280 ng·h/mL | –

SMILES | Ki (Oxytocin receptor) | chromatographic logD [1] | AUC [4] | other results
CC(C)C[C@@H]1C(=O)N[C@H](C2Cc3ccccc3C2)C(=O)N1[C@H](C(=O)NC(C)(C)C)c1ccc(Cl)cc1 | 158 nM | – | – | –
CC(C)C[C@@H]1C(=O)N[C@H](C2Cc3ccccc3C2)C(=O)N1[C@H](C(=O)NC(C)C)c1ccccc1 | 50.1 nM | – | – | –
CC(=O)Nc1ccc([C@H](C(=O)NC(C)C)N2C(=O)[C@@H](C3Cc4ccccc4C3)NC(=O)[C@H]2CC(C)C)cc1 | 1.58 nM | – | – | –
CC(C)C[C@@H]1C(=O)N[C@H](C2Cc3ccccc3C2)C(=O)N1[C@H](C(=O)NC(C)C)c1ccc(N(C)C)cc1 | 25.1 nM | – | – | –
CC(C)C[C@@H]1C(=O)N[C@H](C2Cc3ccccc3C2)C(=O)N1[C@@H](C(=O)NC(C)(C)C)c1cccc(N2CCN(C)CC2)c1 | 158 nM | – | – | –
COc1ccc([C@H](C(=O)NC(C)(C)C)N2C(=O)[C@@H](C3Cc4ccccc4C3)NC(=O)[C@H]2CC(C)C)cc1 | 2.51 nM | 3.4 | 101 ng·h/mL | –
CC(C)C[C@@H]1C(=O)N[C@H](C2Cc3ccccc3C2)C(=O)N1[C@H](C(=O)NC(C)(C)C)c1ccc(OC(F)(F)F)cc1 | 158 nM | – | – | –
CC(=O)Nc1ccc([C@H](C(=O)NC(C)(C)C)N2C(=O)[C@@H](C3Cc4ccccc4C3)NC(=O)[C@H]2CC(C)C)cc1 | 2 nM | 2.4 | 59 ng·h/mL | –
c1ccc2c(c1)CNCO2 | 2 nM | – | – | –
CC(=O)Nc1ccc([C@@H](C(=O)NC(C)C)N2C(=O)[C@@H](C3Cc4ccccc4C3)NC(=O)[C@H]2CC(C)C)cc1 | 126 nM | – | – | –
CC(C)C[C@@H]1C(=O)N[C@H](C2Cc3ccccc3C2)C(=O)N1[C@@H](C(=O)N(C)C(C)C)c1ccccc1 | 3.98 nM | – | – | –
CC(C)C[C@@H]1C(=O)N[C@H](C2Cc3ccccc3C2)C(=O)N1[C@@H](C(=O)NC(C)(C)C)c1ccc(Cl)cc1 | 2.51 nM | 4 | 95 ng·h/mL | CL (Plasma clearance in rat): 43 mL/min/kg; Vd [2]: 0.4 L/kg; bioavailability [3]: 2%; half-life [5]: 42 min
CC(C)C[C@@H]1C(=O)N[C@H](C2Cc3ccccc3C2)C(=O)N1[C@@H](C(=O)NC(C)(C)C)c1ccc(N2CCN(C)CC2)cc1 | 25.1 nM | – | – | –
CC(C)C[C@@H]1C(=O)N[C@H](C2Cc3ccccc3C2)C(=O)N1[C@@H](C(=O)NC(C)C)c1ccccc1 | 3.98 nM | 3.2 | 114 ng·h/mL | CL (Plasma clearance in rat): 29 mL/min/kg; Vd [2]: 0.8 L/kg; bioavailability [3]: 5%; half-life [5]: 60 min
CC(C)C[C@@H]1C(=O)N[C@H](C2Cc3ccccc3C2)C(=O)N1[C@H](C(=O)NC(C)C)c1ccc(F)cc1 | 100 nM | – | – | –
Cc1ccc([C@H](C(=O)NC(C)C)N2C(=O)[C@@H](C3Cc4ccccc4C3)NC(=O)[C@H]2CC(C)C)cc1 | 3.98 nM | 3.5 | – | CL (Plasma clearance in rat): 37 mL/min/kg; Vd [2]: 0.6 L/kg; half-life [5]: 36 min
